Reference: ChEMBL document CHEMBL1132183 (J Med Chem, 1999)

Tests used:
[1] = target: T1, 5-hydroxytryptamine receptor 1A (Homo sapiens, UniProt P08908); experiment: Displacement of [3H]8-hydroxy-2-(di-n-propylamino)tetralin from human 5-hydroxytryptamine 1A receptor
T1 sequence (P08908 whole entry): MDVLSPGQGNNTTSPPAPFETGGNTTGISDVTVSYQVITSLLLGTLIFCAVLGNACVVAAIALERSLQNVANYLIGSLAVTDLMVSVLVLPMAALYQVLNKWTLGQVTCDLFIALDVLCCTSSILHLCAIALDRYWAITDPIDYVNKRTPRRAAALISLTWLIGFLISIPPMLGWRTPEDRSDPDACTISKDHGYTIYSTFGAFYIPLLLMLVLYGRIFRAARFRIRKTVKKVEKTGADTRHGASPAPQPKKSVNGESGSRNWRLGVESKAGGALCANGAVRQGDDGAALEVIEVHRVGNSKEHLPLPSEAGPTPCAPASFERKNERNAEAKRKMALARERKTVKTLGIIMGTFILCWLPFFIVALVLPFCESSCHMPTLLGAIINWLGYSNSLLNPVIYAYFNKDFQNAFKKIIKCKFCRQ
Procedure, shortened: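 Membranes of HeLa cells stably transfected with human 5-HT1A (genomic clone G-21), in 50 mM Tris-HCl pH 7.4, 2.5 mM MgCl2, 10 μM pargiline. […] Nonspecific binding defined with 10 μM 5-HT. Filtration, scintillation counting. Ki by Cheng–Prusoff; 2–3 experiments in triplicate.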

[2] = target: T2, Alpha-1D adrenergic receptor (Homo sapiens, UniProt P25100); experiment: Displacement of [3H]prazosin from human cloned Alpha-1D adrenergic receptor
T2 sequence (P25100 whole entry): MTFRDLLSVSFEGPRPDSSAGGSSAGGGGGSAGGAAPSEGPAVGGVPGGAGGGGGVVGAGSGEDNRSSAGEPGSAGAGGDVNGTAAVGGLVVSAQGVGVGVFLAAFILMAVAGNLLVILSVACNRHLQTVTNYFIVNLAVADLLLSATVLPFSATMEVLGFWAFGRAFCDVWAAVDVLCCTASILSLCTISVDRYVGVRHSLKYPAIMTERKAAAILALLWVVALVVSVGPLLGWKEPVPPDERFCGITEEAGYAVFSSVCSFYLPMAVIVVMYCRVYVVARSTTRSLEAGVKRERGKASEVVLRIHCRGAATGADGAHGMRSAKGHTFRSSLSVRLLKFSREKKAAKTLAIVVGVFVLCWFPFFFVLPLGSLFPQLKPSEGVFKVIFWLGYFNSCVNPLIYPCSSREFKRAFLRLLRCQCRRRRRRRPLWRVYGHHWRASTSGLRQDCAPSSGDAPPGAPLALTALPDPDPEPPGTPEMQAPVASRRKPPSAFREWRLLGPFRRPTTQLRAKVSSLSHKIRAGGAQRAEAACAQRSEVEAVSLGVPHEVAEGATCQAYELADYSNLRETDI
Procedure, shortened: (§1)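 CHO cells stably transfected with each human α1 subtype; 30 μg membrane protein in 50 mM Tris-HCl pH 7.4 with 0.1–0.4 nM [3H]prazosin, 30 min at 25 °C. Competitors 1 pM–10 μM. Nonspecific binding defined with 10 μM phentolamine. Filtration, scintillation counting. Ki by Cheng–Prusoff; 2–3 experiments in triplicate.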

[3] = target: T3, 5-hydroxytryptamine receptor 1A (Homo sapiens) (UniProt P08908); experiment: Concentration required to obtain 50% maximal stimulation of [35S]GTP gamma-S binding to human cloned 5-HT1A receptors of cell membranes from HeLa cells; format: functional
T3 sequence (whole entry): T1 sequence (P08908 whole entry)
Procedure, shortened: (§2)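 [35S]GTPγS binding in membranes of HeLa cells stably expressing human 5-HT1A, in 20 mM HEPES, 3 mM MgSO4, 120 mM NaCl pH 7.4. Preincubation 20 min at 30 °C with 30 μM GDP and drug (0.1 nM–100 μM), then 150–250 pM [35S]GTPγS for 30 min at 30 °C. Stimulation above basal was scaled to the 5-HT maximum (100%). Emax and pD2 came from curve fits; triplicate, 2–3 sessions.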

[4] = target: T4, Alpha-1B adrenergic receptor (Homo sapiens, UniProt P35368); experiment: Displacement of [3H]prazosin from human cloned Alpha-1B adrenergic receptor; procedure, shortened: as §1
T4 sequence (P35368 whole entry): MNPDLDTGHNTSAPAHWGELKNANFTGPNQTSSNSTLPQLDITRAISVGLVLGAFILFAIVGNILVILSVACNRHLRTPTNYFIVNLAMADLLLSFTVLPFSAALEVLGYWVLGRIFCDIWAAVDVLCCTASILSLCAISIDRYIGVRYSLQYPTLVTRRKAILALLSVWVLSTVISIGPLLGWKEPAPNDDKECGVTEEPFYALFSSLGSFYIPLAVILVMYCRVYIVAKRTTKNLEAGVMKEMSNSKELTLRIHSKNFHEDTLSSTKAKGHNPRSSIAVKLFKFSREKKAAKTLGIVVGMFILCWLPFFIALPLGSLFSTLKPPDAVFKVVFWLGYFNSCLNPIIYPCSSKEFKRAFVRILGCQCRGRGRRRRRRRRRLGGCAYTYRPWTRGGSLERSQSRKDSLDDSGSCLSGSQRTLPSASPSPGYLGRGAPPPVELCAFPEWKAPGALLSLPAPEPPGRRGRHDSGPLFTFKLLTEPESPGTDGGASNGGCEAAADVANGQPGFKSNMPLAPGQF

[5] = target: T3, 5-hydroxytryptamine receptor 1A (Homo sapiens); experiment: Agonist efficacy on 5-hydroxytryptamine 1A receptor subtype; format: functional; procedure, shortened: as §2
[6] = target: T5, Alpha-1B adrenergic receptor (Rattus norvegicus) (UniProt P15823); experiment: Antagonism of Alpha-1B adrenergic receptor subtype (-)-phenylephrine-induced contraction of rat spleen; format: functional, tissue-based
T5 sequence (whole entry): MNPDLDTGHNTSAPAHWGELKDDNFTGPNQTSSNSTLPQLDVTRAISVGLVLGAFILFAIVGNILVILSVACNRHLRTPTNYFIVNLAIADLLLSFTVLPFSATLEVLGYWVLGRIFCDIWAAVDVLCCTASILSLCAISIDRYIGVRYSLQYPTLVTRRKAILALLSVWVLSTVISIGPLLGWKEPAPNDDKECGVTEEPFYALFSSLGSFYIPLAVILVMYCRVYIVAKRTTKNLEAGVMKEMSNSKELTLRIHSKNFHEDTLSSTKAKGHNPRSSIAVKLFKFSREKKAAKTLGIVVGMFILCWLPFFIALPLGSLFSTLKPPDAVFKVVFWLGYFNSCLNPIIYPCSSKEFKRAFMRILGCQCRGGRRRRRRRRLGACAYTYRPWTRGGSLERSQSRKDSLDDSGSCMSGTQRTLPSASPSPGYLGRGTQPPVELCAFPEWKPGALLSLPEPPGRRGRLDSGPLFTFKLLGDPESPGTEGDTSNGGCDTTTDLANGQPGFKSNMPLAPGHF
Procedure, shortened: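 Rat spleen, isometric cumulative (–)-phenylephrine curves at 30-min intervals; first discarded, second taken as control. Antagonist was equilibrated 30 min before the next curve.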

D(2) dopamine receptor = D(2) dopamine receptor (Rattus norvegicus, UniProt P61169); experiment: Displacement of [3H]spiperone from rat brain Dopamine receptor D2
Procedure, shortened: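 Striata from male Sprague–Dawley rats homogenized in Tris-HCl pH 7.4. Buffer held 10 μM pargiline, 0.1% ascorbic acid, 120 mM NaCl, 5 mM KCl, 2 mM CaCl2, 1 mM MgCl2. Incubated with 0.2–0.6 nM [3H]spiperone for 15 min at 37 °C. Nonspecific binding defined with 1 μM (+)-butaclamol. Filtration, scintillation counting. Ki by Cheng–Prusoff.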

Sequence of D(2) dopamine receptor (P61169 whole entry): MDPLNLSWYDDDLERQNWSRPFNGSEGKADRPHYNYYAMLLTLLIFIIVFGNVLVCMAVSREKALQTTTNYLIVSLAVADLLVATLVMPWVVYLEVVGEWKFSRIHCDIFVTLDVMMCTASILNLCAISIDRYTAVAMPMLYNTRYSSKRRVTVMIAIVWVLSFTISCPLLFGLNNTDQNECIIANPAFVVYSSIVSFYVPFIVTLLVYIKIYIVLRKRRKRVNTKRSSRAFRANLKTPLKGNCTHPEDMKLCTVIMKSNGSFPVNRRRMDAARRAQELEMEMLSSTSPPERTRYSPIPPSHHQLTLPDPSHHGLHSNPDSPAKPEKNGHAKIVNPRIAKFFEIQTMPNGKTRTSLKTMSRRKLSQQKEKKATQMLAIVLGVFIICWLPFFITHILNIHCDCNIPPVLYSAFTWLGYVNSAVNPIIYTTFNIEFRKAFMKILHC

SMILES	Ki [1] [nM]	Ki [2] [nM]	pD2 [3]	Ki [4] [nM]	Max [5] [%]	pKb [6]	Ki (D(2) dopamine receptor) [nM]
O[C@H]1[C@@H](NC[C@H]2COc3ccccc3O2)CC[C@@H]1Oc1ccccc1	0.832	200	7.3	1820	82	5.79	2400
O[C@@H]1[C@H](NC[C@@H]2COc3ccccc3O2)CC[C@H]1Oc1ccccc1	22.4	16.2	5.87	93.3	23	6.83	6170
O[C@H]1[C@@H](NC[C@@H]2COc3ccccc3O2)CC[C@@H]1Oc1ccccc1	3.72	933	7.96	> 1000	96	5.44	1120
O[C@@H]1[C@H](NC[C@H]2COc3ccccc3O2)CC[C@H]1Oc1ccccc1	5.5	–	5.87	–	100	7.13	2400
